Screening data deposited in PubChem by several laboratories.
The entries come from a sample that favours hits as a whole.
CHOP inh: inhibitors of CHOP induction in ER stress response. CHO-K1 CHOP-promoter luciferase, tunicamycin-induced, 15-18 h. inhibition, % at 10 µM. actives 3.8% (n = 220,000);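 active means compounds that reduced the stress-induced luciferase reporter signal by more than about 70% of percent inhibition, limit read from the data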;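 further: 0% = tunicamycin plus vehicle and 100% = wells without tunicamycin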
NOD2 RIPK2 PPI: inhibitors of human NOD2-RIPK2 interaction. O43353. CHO BLA complementation NOD2-RIPK2, CCF4 ratio. inhibition, % at 4.98 µM. actives 0.38% (n = 360,000); in the data active means inhibition above about 21%;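 further: 0% = vehicle only and 100% = reference blocker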
TLR4-MyD88 BLA: blocks binding of human TLR4 to MyD88; O00206+Q99836; inhibition, % at 8.4 µM; HeLa CL3-4 TLR4/MyD88 BLA complementation, FRET ratio; actives 0.18% (n = 200,000); in the data active means inhibition above about 25%;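 further: 0% = vehicle and 100% = reference inhibitor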
TLR9-MyD88 block: TLR9-MyD88 interaction inhibition | CHO BLA complementation TLR9-MyD88, CCF4 FRET ratio | inhibition, % at 4.98 µM | actives 0.21% (n = 340,000);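 active means inhibition above the mean over all tested compounds plus 3 SD, cut at about 21% in these data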;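 further: 0% = DMSO only wells and 100% = clavulanate BLA inhibitor control wells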
CHOP UPR activ: apoptotic UPR (CHOP) activation; actives 0.34% (n = 330,000); AID 449763; activation, % at 10 µM; CHO-CHOP luciferase reporter, luminescence; percent of tunicamycin response over DMSO baseline;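 active means at 10 µM dose, activation of 40% or more, normalized to positive control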;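 further: 100% = tunicamycin at 10 µg/mL and 0% = DMSO alone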
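Test system: CHO-CHOP cells, stable luciferase reporter of PERK-eIF2a-CHOP signalling | Quantity: 500 CHO-CHOP cells per well | Buffer or medium: F12 plus 10% serum | Compound dosing: 10 µM single point, 0.5% DMSO | Schedule: 6 h compound treatment, 37 °C | Signal: Luciferase luminescence | Control set: Tunicamycin high control, DMSO low control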
XBP1 UPR activ: adaptive UPR (XBP1) activation; CHO-XBP1 luciferase reporter, IRE1-XBP1 UPR activation, luminescence; percent of tunicamycin response, DMSO as zero; activation, % at 20 µM; actives 0.33% (n = 330,000);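 active means versus positive control, 20 µM dose yields 30% or more activation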;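 further: 100% = tunicamycin at 10 µg/mL and 0% = DMSO only wells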
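Test system: CHO-XBP1 luciferase reporter cells | Buffer or medium: Serum-containing F12 medium, 10% FBS | Schedule: 6 h compound exposure at 37 °C, 5% CO2 | Detection: Steady-Glo luciferase glow luminescence, 10 min after reagent addition | Read-out basis: Activation, % of tunicamycin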
TLR9-MyD88 conf: confirmation of human TLR9-MyD88 binding inhibitors. shares compounds with TLR9-MyD88 block. CHO TLR9/MyD88 BLA complementation, CCF4 FRET ratio. inhibition, % at 4.98 µM. actives 51% (n = 680). AID 540250;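 active means mean inhibition across three repeats above about 21% taken from the earlier screen, limit read from the data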;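 further: blue over green emission ratio reports constitutive TLR9 MyD88 association via BLA complementation; 0% = DMSO vehicle wells and 100% = clavulanate BLA inhibitor wells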
Target sequence (Q9NR96 whole entry, looked up): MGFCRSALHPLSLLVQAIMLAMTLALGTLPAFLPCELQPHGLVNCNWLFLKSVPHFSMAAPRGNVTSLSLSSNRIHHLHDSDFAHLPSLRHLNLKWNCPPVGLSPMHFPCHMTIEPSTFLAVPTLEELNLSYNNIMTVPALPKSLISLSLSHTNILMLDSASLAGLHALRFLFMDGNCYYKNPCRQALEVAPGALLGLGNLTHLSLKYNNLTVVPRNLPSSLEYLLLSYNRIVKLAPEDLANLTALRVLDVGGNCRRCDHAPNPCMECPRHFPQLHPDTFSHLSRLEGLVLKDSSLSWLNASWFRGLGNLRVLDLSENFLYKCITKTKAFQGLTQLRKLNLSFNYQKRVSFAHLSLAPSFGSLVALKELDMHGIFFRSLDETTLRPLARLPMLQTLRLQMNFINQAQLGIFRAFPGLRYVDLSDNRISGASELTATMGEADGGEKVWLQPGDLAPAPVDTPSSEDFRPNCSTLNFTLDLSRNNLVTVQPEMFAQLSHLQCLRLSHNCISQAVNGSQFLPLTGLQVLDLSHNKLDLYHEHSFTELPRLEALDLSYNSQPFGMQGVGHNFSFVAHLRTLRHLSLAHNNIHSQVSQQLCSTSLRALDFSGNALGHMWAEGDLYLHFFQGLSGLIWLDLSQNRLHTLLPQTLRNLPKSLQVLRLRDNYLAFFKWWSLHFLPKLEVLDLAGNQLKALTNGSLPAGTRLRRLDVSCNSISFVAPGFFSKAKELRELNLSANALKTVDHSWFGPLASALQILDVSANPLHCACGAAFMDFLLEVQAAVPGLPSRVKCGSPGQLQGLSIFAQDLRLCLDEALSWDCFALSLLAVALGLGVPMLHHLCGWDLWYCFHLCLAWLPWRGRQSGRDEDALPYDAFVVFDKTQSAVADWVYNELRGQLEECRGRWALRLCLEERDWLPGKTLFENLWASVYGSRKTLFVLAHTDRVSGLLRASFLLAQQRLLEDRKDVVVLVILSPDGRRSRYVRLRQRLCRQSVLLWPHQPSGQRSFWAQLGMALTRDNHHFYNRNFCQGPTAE
BLA counter-1: counter-screen for TLR9-MyD88 inhibitors: non-selective beta-lactamase inhibitors | CHO-BLA cells, CCF4 FRET ratio, BLA reporter | shares compounds with TLR9-MyD88 block | AID 540251 | inhibition, % at 4.98 µM | actives 7% (n = 680);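 active means mean inhibition above a 50% cutoff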;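 further: counterscreen of TLR9-MyD88 hits on CMV-driven BLA in CHO-K1 cells; 0% = DMSO alone and 100% = clavulanate blocking BLA; higher means less blue over green ratio so more BLA blockade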
TLR9 CHO cytotox: CHO cell toxicity counter-screen for TLR9-MyD88 inhibitors. shares compounds with TLR9-MyD88 block. TLR9-MyD88 CHO cells cytotoxicity, luminescence. inhibition, % at 4.98 µM. actives 39% (n = 680). AID 588336; in the data active means inhibition above about 11%
NOD2-RIPK2 conf: NOD2-RIPK2 interaction inhibition confirmed; shares compounds with NOD2 RIPK2 PPI; CHO cells, NOD2-RIPK2 BLA complementation, CCF4 FRET; inhibition, % at 4.98 µM; actives 70% (n = 1,200); AID 624370;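 active means mean inhibition across replicates above a set limit taken from the earlier primary screen, cut at about 21% in these data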;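 further: 0% = DMSO-only wells and the high end = clavulanate BLA-blocked wells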
BLA counter-2: NOD2-RIPK2 counterscreen BLA reporter activity; shares compounds with NOD2 RIPK2 PPI; CHO BLA reporter, CCF4 FRET ratio; inhibition, % at 4.98 µM; actives 57% (n = 1,200); AID 624371;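 active means mean inhibition above the low-control mean inhibition plus three low-control SD, cut at about 11% in these data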;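 further: 0% = DMSO only wells and 100% = clavulanate high control wells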
An asterisk follows results filed as active; . = not tested or not shown.

SMILES	CHOP inh	NOD2 RIPK2 PPI	TLR4-MyD88 BLA	TLR9-MyD88 block	CHOP UPR activ	XBP1 UPR activ	TLR9-MyD88 conf	BLA counter-1	TLR9 CHO cytotox	NOD2-RIPK2 conf	BLA counter-2
Nc1ccc(Oc2ccc3nc(-c4ccccc4)c(-c4ccccc4)nc3c2)cc1	34.4	-3.5	0.6	4.6	6.5	9.7	.	.	.	.	.
COc1ccc(Cc2c(-c3ccco3)nc3c(C)cc(Br)cn23)c(C)c1	.	-1.8	.	.	.	.	.	.	.	.	.
CN(C)CCCN(C(=O)CCOc1ccccc1)c1nc2c(F)cccc2s1	19.3	48.2*	18.7	21.8*	.	.	3.1	2.7	67.5*	27.3*	-0.5
Cc1ccccc1NC(=O)Cc1nc(COC(=O)c2ccc(S(C)(=O)=O)c([N+](=O)[O-])c2)cs1	.	44.6*	.	25.5*	-9.2	-6.3	17.4	6.3	83.9*	49.5*	10.6*
Nc1cccc2c1C(=O)N(c1ccccc1)C2=O	.	45.4*	.	27.7*	5.3	-2.2	19.8	22.7	-5.3	42.9*	46.4*
COCCn1c2nc(=O)n(-c3ccccc3)c(=O)c-2nc2ccccc21	.	35.9*	.	23.0*	.	.	10.3	14.4	2.5	32.0*	31.6*
CC(C)NC(=O)C1(C)CCN1C(=O)C1(c2ccccc2)CC1 (configuration not stated)	.	-11.8	.	.	.	.	.	.	.	.	.
CCCOc1ccc(C(=O)C(CN2CCCC2)c2ccccc2)cc1 (configuration not stated)	-56.7	5.6	-11.0	-3.0	.	.	.	.	.	.	.
COc1cc(C2CC(c3c(C)cc(C)[nH]c3=O)=NN2c2ccccc2F)cc(OC)c1OC (configuration not stated)	.	40.9*	.	22.9*	0.4	1.7	16.6	18.4	4.1	34.9*	46.9*
Nc1ccc2nc(-c3ccccc3)c(-c3ccccc3)nc2c1	.	43.6*	.	38.3*	2.3	-1.0	32.9*	35.3	2.0	59.7*	67.7*
CCC(=O)n1nc(-c2cccnc2)nc1NCc1ccccc1	13.0	-3.0	-7.4	11.2	.	.	.	.	.	.	.
O=C1N/C(=C/c2cccn2-c2ccc(F)cc2)C(=O)N1Cc1ccccc1	69.4	74.6*	10.0	61.5*	0.4	-1.7	51.1*	52.2*	10.0	84.9*	88.9*
CCc1cc2c(=O)nc3n(c2s1)Cc1ccccc1/C3=C(/O)c1ccc(F)cc1	20.1	23.5*	-5.1	23.2*	5.1	4.3	-1.4	1.1	1.8	1.9	0.4
O=[N+]([O-])c1cccnc1S(=O)(=O)c1ccccc1	.	18.1	.	0.3	-10.0	-9.9	.	.	.	.	.
COc1ccc2c(c1)C(C)=CC(C)(C)N2C(=O)C(C)N1C(=O)c2ccccc2C1=O (configuration not stated)	3.7	-6.5	3.1	0.9	-1.1	-2.6	.	.	.	.	.
CC(=O)N(C)c1ccc(NC(=O)C(Sc2ccccc2)c2ccccc2)cc1 (configuration not stated)	-11.5	3.7	-7.9	.	0.6	-1.7	.	.	.	.	.
Cc1cccc(C)c1NC(=O)C1(C)CSCC(=O)N1Cc1cccc(C(F)(F)F)c1 (configuration not stated)	.	-6.5	.	.	.	.	.	.	.	.	.
COc1ccc(C(=O)/C=C/C(=O)N(CC(=O)NC2CCCCC2)CC2CCCO2)c(O)c1 (configuration not stated)	107.9*	86.8*	22.5	25.7*	4.0	-14.4	33.8*	20.2	97.2*	92.7*	22.4*
Oc1c(Cl)cc(Cl)cc1/C=N/NC(=S)NC1CC2C=CC1C2 (configuration not stated)	10.2	49.2*	.	24.1*	1.2	7.8	24.4*	28.2	17.1*	43.0*	61.5*
Nc1ccc2nc(-c3ccccc3)cnc2c1	.	44.2*	.	39.4*	2.7	2.1	30.3*	33.9	-2.3	57.5*	63.3*
COc1cc(NS(=O)(=O)c2ccc(C)cc2)c2ncccc2c1	.	51.1*	22.2	21.5*	111.5*	-3.9	17.6	10.3	102.2*	45.0*	10.6*
C[C@@H]1CCCCO[C@H](CN(C)C(=O)Nc2cccc3ccccc23)[C@@H](C)CN([C@H](C)CO)C(=O)c2cc(NC(=O)c3ccccc3)ccc2O1	.	-6.2	.	3.7	.	.	.	.	.	.	.
COc1cccc(CN2C(=O)c3cccc(N)c3C2=O)c1	14.3	35.9*	23.0	28.4*	-1.0	2.6	11.2	16.6	-2.5	37.6*	46.6*
O=[N+]([O-])c1c(Nc2ccc(O)cc2)cc(Cl)c2nonc12	.	121.8*	.	48.9*	-10.5	-11.9	59.5*	-17.1	97.1*	120.2*	25.0*
Cc1cc2nccnc2cc1C	.	1.9	.	5.2	.	.	.	.	.	.	.
SMILES	CHOP inh	NOD2 RIPK2 PPI	TLR4-MyD88 BLA	TLR9-MyD88 block	CHOP UPR activ	XBP1 UPR activ	TLR9-MyD88 conf	BLA counter-1	TLR9 CHO cytotox	NOD2-RIPK2 conf	BLA counter-2
CSc1ccccc1CNC(=O)C1(C)CCCN1CC(C)C (configuration not stated)	.	7.1	.	.	.	.	.	.	.	.	.
COc1ccc(-c2nc(N)n(C(=O)Cc3ccccc3)n2)cc1	48.6	-1.5	-2.5	-20.1	0.7	-0.2	.	.	.	.	.
COc1ccc(NS(=O)(=O)c2c(C)cc(C)cc2C)cc1	46.6	-7.3	7.3	17.1	3.4	0.1	.	.	.	.	.
C[C@H]1CN([C@@H](C)CO)C(=O)CCCn2nncc2CO[C@@H]1CN(C)Cc1ccccc1C(F)(F)F	.	-1.1	.	3.1	.	.	.	.	.	.	.
COc1ccc2nc(C)cc(N/N=C/c3ccc(F)cc3)c2c1	.	49.4*	.	23.1*	39.9	17.8	26.3*	38.4	18.6*	67.4*	68.5*
COc1ccc2ccccc2c1/C=N/NC(=O)c1sc(N)c(C#N)c1C	14.0	21.6*	-3.7	21.3*	.	.	7.9	0.4	4.9	2.9	4.5
COc1ccc(C(=O)Nc2ccc(C)cc2C(=O)c2ccccc2)cc1	29.9	0.8	-1.8	-3.7	-1.4	-2.7	.	.	.	.	.
CCOc1ccc(-c2nnn(CC(=O)NCCc3c[nH]c4ccccc34)n2)cc1	46.0	6.3	4.0	-1.1	0.9	2.3	.	.	.	.	.
